The source of these data is ChEMBL document CHEMBL4041468, “Effects of Koumine on Adjuvant- and Collagen-Induced Arthritis in Rats” (J Nat Prod, 2016).

The nature of data set [1]: Toxicity in ig dosed Wistar rat measured 30 mins after administration via gavage at 4 h intervals during first 24 hrs and twice a day thereafter over the next 13 days. The format is organism-based. The note with it: in vivo, po. In a few lines:
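OECD 425 up-and-down procedure in ten 7-week-old male Wistar rats, fasted overnight. Single gavage dose at 10 mL/kg, starting at 300 mg/kg with a progression factor of 1/0.75. Survival checked at 30 min, every 4 h for 24 h, then twice daily for 13 d. LD50 reported with a 95% confidence interval.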

In data set [2] the test system is Rattus norvegicus. The data set can be described thus: Antiarthritic activity in Lewis rat Freund's adjuvant-induced arthritis model assessed as change in thymus weight at 0.6 to 15 mg/kg, ig administered through gavage pretreated for 1 hr followed by adjuvant challenge subsequent treatment for 9 days measured alternate days up to 24 days post dose. It counts as functional, organism-based. The procedure, abridged: (§1)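 Female Lewis rats (8 weeks old, 120−140 g) given a single intradermal injection of 0.1 mL CFA (10 mg heat-killed M. tuberculosis per 1 mL paraffin oil) into the right hind paw. Oral gavage in sterile saline 1 h before induction, then daily for the next 9 d. Sacrifice by exsanguination under deep anesthesia 24 d after adjuvant. Spleen, liver and thymus weighed and corrected for body weight (g/100 g). n = 10; one-way ANOVA with Student−Newman−Keuls.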

Data set [3] concerns Rattus norvegicus. Description: Antiarthritic activity in Lewis rat Freund's adjuvant-induced arthritis model assessed as change in spleen weight at 0.6 to 15 mg/kg, ig administered through gavage pretreated for 1 hr followed by adjuvant challenge subsequent treatment for 9 days measured alternate days up to 24 days post dose. It counts as functional, organism-based. In a few lines:
as §1

The subject of data set [4] is Rattus norvegicus. The data set can be described thus: Antiarthritic activity in Wistar rat type-2 collagen-induced arthritis model assessed as reduction in arthritis index score administered as ig via gavage for 10 consecutive days starting from day 20 post type-2 collagen injection. It counts as functional. The procedure, abridged: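 Male Wistar rats (7 weeks old) immunized with chicken CII in CFA/IFA, two intradermal 0.3 mL injections 7 d apart. Oral gavage in saline for 10 consecutive days starting day 20. Evaluation at baseline, predosing, and on alternate days thereafter: arthritis score; plethysmometer volume averaged over both hind paws; von Frey threshold 1 h post-dose (max 55 g, two repeats 10 min apart). n = 10.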

Data set [5] deals with Rattus norvegicus. The data set can be described thus: Antiarthritic activity in Wistar rat type-2 collagen-induced arthritis model assessed as reduction in bone erosion at 0.6 to 15 mg/kg, ig via gavage administered 10 consecutive days starting from day 20 post type-2 collagen injection by X-ray method. It counts as functional, organism-based. The procedure, abridged: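 CIA in male Wistar rats (chicken CII emulsion, two intradermal injections 7 d apart); daily gavage for 10 d from day 20. After treatment, hind limbs X-rayed. Left hind paw joints fixed in 10% formalin, decalcified in 10% EDTA for 28 d at 4 °C, paraffin-embedded, sectioned at 5 μm, H&E-stained and examined by light microscopy at 100×.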

The test system of data set [6] is Rattus norvegicus. The data set can be described thus: Antiarthritic activity in Wistar rat type-2 collagen-induced arthritis model assessed as reduction in serum TNF-alpha level at 15 mg/kg, ig via gavage administered 10 consecutive days starting from day 20 post type-2 collagen injection by ELISA method. It counts as functional, organism-based. The procedure, abridged: (§2)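 CIA Wistar rats dosed by gavage daily for 10 d from day 20 post first CII injection. Trunk blood serum stored at −70 °C. Right hind paw joint tissue homogenized at 200 mg/mL in PBS with 50 U/mL aprotinin, then centrifuged at 3000 rpm for 20 min at 4 °C. IL-1β and TNF-α quantified by ELISA kits in serum and supernatant. n = 10; one-way ANOVA with SNK.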
A general note: In an ELISA, binding on a coated surface is turned into a signal by an enzyme label.

The subject of data set [7] is Rattus norvegicus. Description: Antiarthritic activity in Wistar rat type-2 collagen-induced arthritis model assessed as reduction in joint tissue IL-1beta level at 15 mg/kg, ig via gavage administered 10 consecutive days starting from day 20 post type-2 collagen injection by ELISA method. It counts as functional, organism-based. The procedure, abridged: as §2
The test system of data set [8] is Rattus norvegicus. Description: Antiarthritic activity in Wistar rat type-2 collagen-induced arthritis model assessed as reduction in TNF-alpha mRNA expression at 15 mg/kg, ig via gavage administered 10 consecutive days starting from day 20 post type-2 collagen injection by qPCR analysis. It counts as functional, organism-based. The procedure, abridged: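 Male Wistar rats (7 weeks old) given chicken CII (2 mg/mL in 0.1 M acetic acid) emulsified 1:1 in BCG/IFA adjuvant, two intradermal 0.3 mL injections 7 d apart. Gavage in saline daily for 10 d from day 20. Total RNA from ankle synovial tissue homogenate, reverse transcribed, qPCR in triplicate. Fold change vs blank control by 2−ΔΔCt.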
A general note: Quantitative PCR measures a nucleic acid by following its amplification.

Data set [9] deals with Rattus norvegicus. The data set can be described thus: Antiarthritic activity in Wistar rat type-2 collagen-induced arthritis model assessed as reduction in serum anti-type-2 collagen IgG level at 0.6 mg/kg, ig via gavage administered 10 consecutive days starting from day 20 post type-2 collagen injection by ELISA method. The format is functional, organism-based. In a few lines:
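CIA Wistar rats (chicken CII in BCG/IFA emulsion, intradermal twice 7 d apart) gavaged daily for 10 d from day 20. Serum collected after treatment; anti-CII IgG quantified with a rat anti-CII antibody ELISA kit. n = 10 per group; one-way ANOVA with Student−Newman−Keuls.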

Activity calls are given as the source filed them.

Usually LD50 stands for the dose at which mortality reaches 50%. The low end stands for a more toxic substance, the high end for a less toxic substance. Take `C=C[C@@]12CN(C)[C@H]3C[C@]14C(=Nc1ccccc14)[C@H]1C[C@@H]2[C@@H]3CO1`: in data set [1], the LD50 at 14 days is 300 mg/kg. The outcome with Rattus norvegicus [2], in the data set with Rattus norvegicus [5], in the data set with Rattus norvegicus [6], in the data set on Rattus norvegicus [7] and in the data set on Rattus norvegicus [8] was Active. For the same compound, the result with Rattus norvegicus [3] and in the data set with Rattus norvegicus [9] was inactive. The Activity entry in the data set with Rattus norvegicus [4] is “Dose-dependent effect”.
